Wee1 stabilizer = human Wee1 degradation inhibition, primary screen; reporter increase, % at 5 µM; HeLa Luc-Wee1K328M stability, luciferase luminescence; 100% = proteasome inhibitor MG132 effect; 220,000 tested, 1.2% active; P30291;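 active means activation above the mean of all tested compounds plus 3 SD, set per screening run, cut at about 8.8% in these data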;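 further: cells exposed to compound for 20 h before luminescence read; 0% = DMSO alone and 100% = MG132 at 30 µM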
FXIa inh = inhibitors of human coagulation factor XIa; inhibition, % at 5 µM; 220,000 tested, 0.14% active; P03951; purified FXIa, Boc-Glu-Ala-Arg-AMC fluorogenic substrate;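 active means inhibition of at least 40%; inactive means inhibition below 40%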;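 further: fluorescence of freed AMC excited at 355 nm; 0% = enzyme without compound and 100% = no enzyme blank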
Target sequence (P03951 19-387 limits assumed): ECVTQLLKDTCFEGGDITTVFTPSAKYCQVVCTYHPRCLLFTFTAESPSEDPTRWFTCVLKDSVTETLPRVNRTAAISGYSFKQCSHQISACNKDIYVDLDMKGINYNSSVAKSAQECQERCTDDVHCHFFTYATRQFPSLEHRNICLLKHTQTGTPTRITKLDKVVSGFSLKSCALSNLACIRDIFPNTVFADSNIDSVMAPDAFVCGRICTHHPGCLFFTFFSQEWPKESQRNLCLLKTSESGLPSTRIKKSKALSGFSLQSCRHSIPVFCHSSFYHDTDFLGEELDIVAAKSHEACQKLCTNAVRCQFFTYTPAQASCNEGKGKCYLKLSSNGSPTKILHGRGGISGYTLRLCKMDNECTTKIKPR
Target sequence (P03951 388-625 limits assumed): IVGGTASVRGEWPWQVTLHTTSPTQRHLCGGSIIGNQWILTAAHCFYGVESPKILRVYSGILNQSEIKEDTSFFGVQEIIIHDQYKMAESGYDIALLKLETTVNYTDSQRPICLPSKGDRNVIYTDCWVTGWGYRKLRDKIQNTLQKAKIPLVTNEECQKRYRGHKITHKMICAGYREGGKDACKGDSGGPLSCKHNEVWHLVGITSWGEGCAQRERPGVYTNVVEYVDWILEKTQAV
FXIIa inh = inhibitors of human coagulation factor XIIa; purified FXIIa, Boc-QGR-AMC fluorogenic substrate, 2 h; inhibition, % at 5 µM; AID 800; 220,000 tested, 0.3% active; in the data active means inhibition above about 40%;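 further: 0% = enzyme with no compound and 100% = blank without enzyme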
hK5 inh = kallikrein 5 (human) inhibition. Q9Y337. recombinant hK5, fluorogenic AMC substrate cleavage. inhibition, % at 5 µM. 210,000 tested, 0.59% active. AID 873;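 active means inhibition of 40% or more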;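 further: 0% = enzyme controls without compound and 100% = no-enzyme blanks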
Thrombin inh = inhibitors of human thrombin; alpha-thrombin, Boc-VPR-AMC fluorogenic substrate cleavage; inhibition, % at 5 µM; 220,000 tested, 0.26% active; AID 1046;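 active means inhibition at or above 40%; inactive means inhibition below 40%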;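 further: 0% = enzyme with no compound and 100% = wells without enzyme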
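Material: human alpha-thrombin protein; Also added: Boc-VPR-AMC substrate, 15 µM final; Timing: enzyme reaction carried out at room temperature; Signal: fluorescence, ex 355 nm, em 460 nm; Measure: % inhibition of thrombin; Controls: enzyme without compound as high, wells lacking enzyme as low.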
* hit, by the source's call; · = no result given. Hits are enriched below; roughly 2.2% of the tested compounds scored in any of these assays.

SMILES | Wee1 stabilizer | FXIa inh | FXIIa inh | hK5 inh | Thrombin inh
CCOc1ccc(S(=O)(=O)Nc2ccc(O)c(Sc3ncn[nH]3)c2)cc1 | 29* | -3 | 2 | -4 | -8
CCOc1ccc(N(Cc2ccccc2F)C2=NC3CS(=O)(=O)CC3S2)cc1 (stereo not given) | -1 | 29 | 21 | 45* | 9
Cc1ccccc1-n1ccnc1SCC(=O)NCc1ccco1 | -4 | -3 | 2 | -3 | -5
COc1ccc(F)cc1S(=O)(=O)Nc1cccc(C(=O)O)c1 | -2 | -3 | 1 | -11 | -8
CC(C)c1ccc(/C=C2\NC(=S)N(Cc3cccnc3)C2=O)cc1 | 0 | 3 | 9 | · | 2
CC(Nc1nc2ncn(Cc3ccccc3)c2c(=O)[nH]1)C(=O)O (stereo not given) | 0 | 11 | 24 | 17 | 62*
COc1ccc(C2CC(c3ccccc3)=NN2C(=O)CN2CCN(Cc3ccccc3)CC2)cc1 (stereo not given) | 1 | 32 | 27 | 29 | 85*
O=C1NC2(CCCCC2)C(=O)N1Cc1cccc(C(F)(F)F)c1 | 2 | -5 | 2 | -12 | -2
O=C(CN(C(=O)c1ccccc1Cl)C1CCCCC1)Nc1ccc(Cl)c([N+](=O)[O-])c1 | -1 | 5 | 70* | 1 | 0
CCN(CC)CCN(C(=O)c1c(F)cccc1F)c1nc2cc(C)cc(C)c2s1 | -3 | 1 | 8 | -7 | 3
CCCS(=O)(=O)N1CCN(C(=O)c2ccccc2F)CC1 | -2 | 4 | 2 | -19 | 4
CCOC(=O)C(=CNc1cccnc1Oc1ccc(C)c2c1CCC2)C(=O)OCC | 3 | -1 | 13 | 3 | -1
Cc1ccc(-c2c(C)sc(NC(=O)C3C4CCC(O4)C3C(=O)O)c2C(=O)OC(C)C)cc1 (stereo not given) | 0 | -7 | -3 | 107* | 3
CCOC(=O)CNC(=S)N(CCCN1CCCCC1)Cc1cccs1 | 9.8* | 0 | 6 | · | 0
Cc1noc(C)c1COc1cccc(C(=O)Nc2ccccc2N2CCOCC2)c1 | -1 | -1 | 9 | -12 | -6
Cc1nn(Cc2c(F)c(F)c(F)c(F)c2F)c(C)c1NC(=O)c1cccc(COc2ccccc2Cl)c1 | 15* | 5 | 14 | -13 | 4
CSCc1nc2scc(-c3ccccc3)c2c(=O)[nH]1 | -1 | 28 | 29 | 11 | 41*
CSCC(C)N1CCC(CO)(CCc2ccccc2)CC1 (stereo not given) | 10.0* | 1 | 12 | · | -4
C(=C\c1ccccc1)/CSc1ccccn1 | 9.2* | 1 | 1 | -4 | -9
CCC(=O)n1nc(-c2ccc(Cl)cc2)nc1SC | -2 | 22 | 34 | -7 | 57*
COc1cccc(/C=N/NC(=O)c2cccs2)c1 | 3 | 1 | 7 | 2 | -3
Cc1ccc(C(=O)N(C)CC(=O)Nc2ccc(F)c(F)c2F)o1 | 3 | 2 | 15 | 1 | -9
CC(=O)C1=C(c2cccc([N+](=O)[O-])c2)N(C(C)=O)n2c(C)nnc2S1 | 10.0* | -4 | 1 | 6 | 0
COCC(=O)n1nc(-c2ccccc2)nc1NCc1ccc(N(C)C)cc1 | 2 | -7 | -7 | -25 | 12
O=S1(=O)CC2N=C(N(Cc3c(F)cccc3Cl)c3ccccc3F)SC2C1 (stereo not given) | 5 | 7 | 10 | -7 | -4
SMILES | Wee1 stabilizer | FXIa inh | FXIIa inh | hK5 inh | Thrombin inh
COCC(=O)n1nc(-c2ccc(C)cc2)nc1NCc1ccc(F)cc1 | 3 | -6 | -6 | -17 | 79*
Clc1nc2nc3n(c2nc1Cl)CCC3 | 3 | 5 | 9 | 6 | 1
CCCCNc1n[n+](C)c(-c2cccc(C)c2)s1 | · | 2 | 9 | 3 | 2
O=C(NCc1cccnc1)c1cnc2sccn2c1=O | 3 | 1 | 7 | 2 | 2
COc1ccc(C2=NN(C(=O)CCCC(=O)O)C(c3cn(-c4ccccc4)nc3-c3ccccc3)C2)cc1 (stereo not given) | 1 | 24 | 40* | 17 | 19
COc1ccc(/C=C/CN2CCC(CO)(Cc3ccccc3Cl)CC2)cc1 | 1 | -3 | 4 | 0 | -12
O=c1[nH]c(CN2CCN(Cc3ccccc3)CC2)nc2scc(-c3ccccc3)c12 | 0 | 1 | 9 | 0 | 1
O=C(N/N=C/c1cccc(OC(=O)N2CCOCC2)c1)c1cccs1 | 9.1* | 3 | 11 | -23 | -2
Oc1ccc(F)cc1-c1cc(-c2ccc3c(c2)OCCO3)n[nH]1 | 9.5* | -14 | 11 | -3 | -3
COC(=O)c1cc(C(=O)Nc2ccc(Cl)cn2)cc([N+](=O)[O-])c1 | 9.0* | -5 | -2 | -22 | 2
CCN(CC)C(=O)Cn1nnc(-c2ccc(S(C)(=O)=O)cc2)n1 | 1 | 2 | 7 | -4 | 6
O=C(c1nc2ccccc2s1)N1CCSCC1 | -2 | 8 | 15 | -4 | 4
COCC(=O)n1nc(-c2ccc(Cl)cc2)nc1NCc1ccc(F)cc1 | -1 | 1 | 12 | -9 | 51*
CC(=O)n1nc(-c2ccccc2)nc1NCc1ccc(F)cc1 | 1 | 5 | 16 | -17 | 98*
CC(/C=N/NC(=O)c1cc(-c2cccn2C)n[nH]1)=C\c1ccccc1 | -1 | 53* | 36 | 57* | 21
COc1ccc(S(=O)(=O)Nc2ccc(N3CCOCC3)nc2)cc1 | 0 | -5 | 7 | -4 | -9
CC(C)(C)c1ccc(C(=O)NN2C(=O)CSC2=S)cc1 | 11* | 2 | 8 | -9 | -3
COC(=O)CS(=O)(=O)c1cccc2cccnc12 | 1 | -4 | 4 | -10 | -6
CCN(CC)S(=O)(=O)c1ccc(C)c(N=C=S)c1 | 5 | -2 | 2 | -3 | -12
CCC(CO)NC1=C([N+](=O)[O-])C(=O)CC(C)(C)C1 (stereo not given) | 3 | 18 | 18 | 50* | 15
CC(C)OCCCNS(=O)(=O)c1ccc2c(c1)oc(=O)n2C | 0 | 16 | 21 | 42* | 14
O=C1C=C(NCc2ccc(Cl)cc2)CC(c2ccco2)C1 (stereo not given) | 0 | -12 | -11 | -47 | 2
O=C(NC(=O)c1ccccc1O)c1ccc(C(F)(F)F)cc1 | 9.1* | 0 | 6 | 2 | -3
O=C(c1ccco1)N1CCN(C/C=C/c2ccccc2)CC1 | 2 | 4 | 15 | 2 | 0
COc1ccc(C2SCC(=O)N2c2c(C)n(C)n(-c3ccccc3)c2=O)cc1OC (stereo not given) | -3 | -3 | -4 | -14 | -2
O=C(c1cccc([N+](=O)[O-])c1)n1nc(-c2ccccc2)nc1NCc1ccccc1 | 0 | 10 | 6 | -8 | 67*
O=C(COc1ccc([N+](=O)[O-])cc1)Nc1ccc(C(=O)NCc2cccnc2)cc1 | 2 | 2 | 15 | 3 | 0
